# Experiments:
# SW-620 = assay: Growth inhibition of human SW620 cells after 72 hrs by MTT assay; type: functional, cell-based; conditions: SW-620, 72 h
# How it was run: (§1)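 Cells were seeded on day 0 at 1 × 10⁴–3 × 10⁴ cells/mL according to doubling time. Compound was added in 10-fold dilutions (10⁻⁸–10⁻⁴ M) from DMSO stocks (final DMSO ≤0.25%, solvent control run) and incubated 72 h. Percentage of growth was calculated, four parallel samples in three experiments. IC50 was derived by linear regression between the concentrations bracketing PG 50; if none fell below, the result was reported as >highest concentration.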
# HeLa [1] = assay: Growth inhibition of human HeLa cells after 72 hrs by MTT assay; type: functional, cell-based; how it was run: as §1
# MIA PaCa-2 = assay: Growth inhibition of human MIAPaCa2 cells after 72 hrs by MTT assay; type: functional, cell-based; conditions: MIA PaCa-2, 72 h; how it was run: as §1
# HaCaT = assay: Growth inhibition of human HaCaT cells after 72 hrs by MTT assay; type: cell-based; how it was run: as §1
# NCI-H460 = assay: Growth inhibition of human H460 cells after 72 hrs by MTT assay; type: functional, cell-based; conditions: NCI-H460, 72 h; how it was run: as §1
# MCF7 = assay: Growth inhibition of human MCF7 cells after 72 hrs by MTT assay; type: functional, cell-based; conditions: MCF7, 72 h
# How it was run: as §1, with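 “time.” for “time. Compound was added in 10-fold dilutions (10⁻⁸–10⁻⁴ M) from DMSO stocks (final DMSO ≤0.25%, solvent control run) and incubated 72 h.”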
# HeLa [2] = assay: Cell cycle arrest in human HeLa cells assessed as accumulation at S phase at 20 uM after 72 hrs by flow cytometry; type: functional
# How it was run: (§2)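 Seeded 2 × 10⁵ cells per well; compound added after 24 h. At 24, 48 and 72 h post-treatment, attached cells were trypsinized and pooled with floating cells. Cells were PBS-washed, fixed in 70% ethanol, then stained with propidium iodide plus RNase A. DNA histograms came from 20 000 events per sample and gave the phase percentages. At least two experiments were run in triplicate, with Student t-test (p < 0.05).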
# HeLa [3] = assay: Cell cycle arrest in human HeLa cells assessed as accumulation at subG1 phase at 20 uM after 72 hrs by flow cytometry; type: functional; how it was run: as §2
# HeLa [4] = assay: Cell cycle arrest in human HeLa cells assessed as accumulation at subG1 phase at 20 uM after 24 hrs by flow cytometry; type: functional; how it was run: as §2
# HeLa [5] = assay: Cell cycle arrest in human HeLa cells assessed as accumulation at G2/M phase at 20 uM after 48 hrs by flow cytometry; type: functional; how it was run: as §2
# HeLa [6] = assay: Cell cycle arrest in human HeLa cells assessed as accumulation at S phase at 20 uM after 48 hrs by flow cytometry; type: functional; how it was run: as §2
# HeLa [7] = assay: Cell cycle arrest in human HeLa cells assessed as accumulation at subG1 phase at 20 uM after 48 hrs by flow cytometry; type: functional; how it was run: as §2
# HeLa [8] = assay: Cell cycle arrest in human HeLa cells assessed as accumulation at G0/G1 phase at 20 uM after 72 hrs by flow cytometry; type: functional; how it was run: as §2
# HeLa [9] = assay: Cell cycle arrest in human HeLa cells assessed as accumulation at G0/G1 phase at 20 uM after 24 hrs by flow cytometry; type: functional; how it was run: as §2
# HeLa [10] = assay: Cell cycle arrest in human HeLa cells assessed as accumulation at G0/G1 phase at 20 uM after 48 hrs by flow cytometry; type: functional; how it was run: as §2
# HeLa [11] = assay: Cell cycle arrest in human HeLa cells assessed as accumulation at S phase at 20 uM after 24 hrs by flow cytometry; type: functional; how it was run: as §2
# HeLa [12] = assay: Cell cycle arrest in human HeLa cells assessed as accumulation at G2/M phase at 20 uM after 72 hrs by flow cytometry; type: functional; how it was run: as §2
# HeLa [13] = assay: Cell cycle arrest in human HeLa cells assessed as accumulation at G2/M phase at 20 uM after 24 hrs by flow cytometry; type: functional; how it was run: as §2
# HeLa [14] = assay: Cell cycle arrest in human HeLa cells assessed as accumulation at G2/M phase at 10 uM after 24 hrs by flow cytometry; type: functional
# How it was run: (§3)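 HeLa cells seeded at 2 × 10⁵ per well; compound added after 24 h. At 24, 48 and 72 h, attached and floating cells were pooled, PBS-washed, fixed in 70% ethanol, then stained with propidium iodide plus RNase A. Flow cytometry counted 20 000 events, and phase percentages came from DNA histograms. At least two experiments in triplicate; Student t-test (p < 0.05).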
# HeLa [15] = assay: Cell cycle arrest in human HeLa cells assessed as accumulation at S phase at 10 uM after 48 hrs by flow cytometry; type: functional; how it was run: as §3
# HeLa [16] = assay: Cell cycle arrest in human HeLa cells assessed as accumulation at subG1 phase at 10 uM after 24 hrs by flow cytometry; type: functional; how it was run: as §3
# HeLa [17] = assay: Cell cycle arrest in human HeLa cells assessed as accumulation at G2/M phase at 10 uM after 72 hrs by flow cytometry; type: functional; how it was run: as §3
# HeLa [18] = assay: Cell cycle arrest in human HeLa cells assessed as accumulation at S phase at 10 uM after 24 hrs by flow cytometry; type: functional; how it was run: as §3
# HeLa [19] = assay: Cell cycle arrest in human HeLa cells assessed as accumulation at subG1 phase at 10 uM after 48 hrs by flow cytometry; type: functional; how it was run: as §3
# HeLa [20] = assay: Cell cycle arrest in human HeLa cells assessed as accumulation at S phase at 10 uM after 72 hrs by flow cytometry; type: functional; how it was run: as §3
# HeLa [21] = assay: Cell cycle arrest in human HeLa cells assessed as accumulation at G0/G1 phase at 10 uM after 72 hrs by flow cytometry; type: functional; how it was run: as §3
# HeLa [22] = assay: Cell cycle arrest in human HeLa cells assessed as accumulation at subG1 phase at 10 uM after 72 hrs by flow cytometry; type: functional; how it was run: as §3
# HeLa [23] = assay: Cell cycle arrest in human HeLa cells assessed as accumulation at G0/G1 phase at 10 uM after 24 hrs by flow cytometry; type: functional; how it was run: as §3
# HeLa [24] = assay: Cell cycle arrest in human HeLa cells assessed as accumulation at G0/G1 phase at 10 uM after 48 hrs by flow cytometry; type: functional; how it was run: as §3
# HeLa [25] = assay: Cell cycle arrest in human HeLa cells assessed as accumulation at G2/M phase at 10 uM after 48 hrs by flow cytometry; type: functional; how it was run: as §3
smiles,measurement,setting,value
O=C(CCl)Nc1cn(COC(CO)CO)c(=O)[nH]c1=O,IC50,SW-620,19 µM
same,IC50,HeLa [1],12 µM
same,IC50,MIA PaCa-2,18 µM
same,IC50,HaCaT,> 100 µM
same,IC50,NCI-H460,24 µM
same,IC50,MCF7,32 µM
CSc1cc[nH]c(=O)n1,IC50,SW-620,> 100 µM
same,IC50,HeLa [1],> 100 µM
same,IC50,MIA PaCa-2,> 100 µM
same,IC50,NCI-H460,> 100 µM
same,IC50,MCF7,> 100 µM
COc1ccc(CSCCN(CCSCc2ccc(OC)cc2)CC(=O)Nc2c[nH]c(=O)[nH]c2=O)cc1,Activity,HeLa [2],44%
same,Activity,HeLa [3],58%
same,Activity,HeLa [4],17%
same,Activity,HeLa [5],13%
same,IC50,SW-620,70 µM
same,Activity,HeLa [6],27%
same,IC50,HeLa [1],4 µM
same,IC50,MIA PaCa-2,3 µM
same,IC50,HaCaT,9 µM
same,Activity,HeLa [7],24%
same,Activity,HeLa [8],43%
same,IC50,NCI-H460,76 µM
same,Activity,HeLa [9],56%
same,Activity,HeLa [10],59%
same,Activity,HeLa [11],24%
same,Activity,HeLa [12],13%
same,Activity,HeLa [13],20%
same,IC50,MCF7,> 100 µM
O=c1[nH]cc(F)c(=O)[nH]1 [FLUOROURACIL],Activity,HeLa [14],1%
same,Activity,HeLa [15],41%
same,Activity,HeLa [16],10%
same,IC50,SW-620,9 µM
same,Activity,HeLa [17],0%
same,Activity,HeLa [18],39%
same,Activity,HeLa [19],12%
same,IC50,HeLa [1],4 µM
same,IC50,MIA PaCa-2,10 µM
same,IC50,HaCaT,0.4 µM
same,Activity,HeLa [20],43%
same,Activity,HeLa [21],57%
same,Activity,HeLa [22],26%
same,IC50,NCI-H460,2 µM
same,Activity,HeLa [23],60%
same,Activity,HeLa [24],59%
same,Activity,HeLa [25],0%
Cc1c(I)c(=O)[nH]c(=O)n1COC(CO)CO [IODMETACYCLUR],IC50,SW-620,> 100 µM
same,IC50,HeLa [1],73 µM
same,IC50,MIA PaCa-2,> 100 µM
same,IC50,NCI-H460,> 100 µM
same,IC50,MCF7,> 100 µM
O=c1nc(NO)cc[nH]1 [N4-hydroxycytosine],IC50,SW-620,> 100 µM
same,IC50,HeLa [1],> 100 µM
same,IC50,MIA PaCa-2,> 100 µM
same,IC50,NCI-H460,> 100 µM
same,IC50,MCF7,> 100 µM
Cn1cc(CO)c(N)nc1=O,IC50,SW-620,> 100 µM
same,IC50,HeLa [1],> 100 µM
same,IC50,MIA PaCa-2,> 100 µM
same,IC50,NCI-H460,> 100 µM
same,IC50,MCF7,> 100 µM
O=c1ccn(COC(CO)CO)c(=O)[nH]1,IC50,SW-620,> 100 µM
same,IC50,HeLa [1],> 100 µM
same,IC50,MIA PaCa-2,> 100 µM
same,IC50,NCI-H460,> 100 µM
same,IC50,MCF7,> 100 µM
O=c1[nH]c(=O)n(COC(CO)CO)cc1O,IC50,SW-620,> 100 µM
same,IC50,HeLa [1],> 100 µM
same,IC50,MIA PaCa-2,> 100 µM
same,IC50,NCI-H460,> 100 µM
same,IC50,MCF7,> 100 µM
Cc1ccc(S(=O)(=O)Nc2ccn(C)c(=O)n2)cc1,IC50,SW-620,> 100 µM
same,IC50,HeLa [1],> 100 µM
same,IC50,MIA PaCa-2,> 100 µM
same,IC50,NCI-H460,> 100 µM
same,IC50,MCF7,> 100 µM

# Source: ChEMBL document CHEMBL1138552, “Synthesis of modified pyrimidine bases and positive impact of chemically reactive substituents on their in vitro antiproliferative activity” (Eur J Med Chem, 2009)
